OX1R antag-1 – antagonists of human orexin 1 receptor (OX1R) | 330,000 tested, 1.8% active | O43613 | OX1R-expressing cells, FRET antagonist read-out | AID 485270 | inhibition, % at 6.6 µM; in the data active = inhibition mostly above about 38%, no sharp cut-off; inactive = mostly below about 40%;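 also: 0% = agonist challenge alone and 100% = reference antagonist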
Target sequence (O43613 whole entry, looked up): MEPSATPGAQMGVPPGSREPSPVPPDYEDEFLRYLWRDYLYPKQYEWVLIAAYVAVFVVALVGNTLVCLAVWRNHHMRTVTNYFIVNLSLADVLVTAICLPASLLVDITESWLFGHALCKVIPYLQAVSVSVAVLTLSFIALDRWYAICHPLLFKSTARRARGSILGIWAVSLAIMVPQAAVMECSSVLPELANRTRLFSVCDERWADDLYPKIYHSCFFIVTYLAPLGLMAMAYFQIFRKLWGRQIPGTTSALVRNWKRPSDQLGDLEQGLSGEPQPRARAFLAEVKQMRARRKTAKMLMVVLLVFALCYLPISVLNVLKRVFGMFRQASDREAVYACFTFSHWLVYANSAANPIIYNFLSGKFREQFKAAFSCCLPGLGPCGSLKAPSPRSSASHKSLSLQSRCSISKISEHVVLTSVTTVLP
CHO parental Ca – counter-screen: ATP calcium response change in parental CHO cells | 330,000 tested, 0.63% active | parental CHO-K1, ATP-induced calcium, Fluo-8 fluorescence | inhibition, % at 5.6 µM | AID 463079;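 active = inhibition above that plate's mean sample inhibition plus 3 SD, cut at about 26% in these data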;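 also: 0% = ATP-challenged DMSO wells and 100% = DMSO wells without ATP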
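Material: Parental CHO cells | Reagent: ATP | Compound dosing: Single nominal dose of 5.6 µM per compound | Detection: Intracellular calcium via Fluo-8 no-wash fluorescent dye | Read-out: % inhibition of ATP-induced calcium mobilization | Benchmarks: Low control ATP plus DMSO, high control DMSO only | Replicates: Singlicate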
CHO-K1 Ca antag – nonselective inhibitor or artifact in parental CHO-K1 cells | ATP-induced calcium, Fluo-8 fluorescence | inhibition, % at 3 µM | 360,000 tested, 0.6% active;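 active = inhibition above a per-plate cutoff, the plate's mean sample inhibition plus 3 SD, cut at about 24% in these data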;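 also: 0% = DMSO plus EC80 ATP and 100% = DMSO alone without ATP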
M1 PAM parental – M1 PAM counterscreen hit in parental CHO-K1 cells. AID 602247. ATP EC20, Fluo-8 calcium fluorescence; 0% at ATP EC20, 100% at ATP max. activation, % at 3 µM. 360,000 tested, 0.02% active;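 active = activation above the run cutoff, the mean activation of all test compounds plus 3 SD, cut at about 40% in these data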;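 also: peak over basal fluorescence ratio in a 140 s read after ATP addition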
M1 ag parental – nonselective activator or artifact in parental CHO-K1 cells; Fluo-8 calcium fluorescence; scaled to maximal ATP response, vehicle zero; activation, % at 3 µM; 360,000 tested, 0.48% active; AID 602248; in the data active = activation above about 15%;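 also: untransfected CHO-K1 host cells lacking M1 receptor as counterscreen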
OX1R antag-2 – antagonists of human orexin 1 receptor | O43613 | CHO/OX1R cells, Fluo-8 calcium fluorescence, orexin A | inhibition, % at 5 µM | 330,000 tested, 0.43% active | AID 434989;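 active = inhibition above its plate's threshold, mean inhibition of all tested compounds on the plate plus 3 SD, cut at about 37% in these data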;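 also: 0% = orexin A challenge wells and 100% = SB-334867-A antagonist wells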
* marks the source's active call; other numbers are inactive results; / = not tested or not shown. Only some compounds are listed: those with a hit (about 2.9% of all), similar ones and a draw of the others.

SMILES	OX1R antag-1	CHO parental Ca	CHO-K1 Ca antag	M1 PAM parental	M1 ag parental	OX1R antag-2
CC(C)COc1ccc(S(=O)(=O)NNC(=O)c2cc3ccccc3o2)cc1	29	43*	6	3	7	26
Cc1ccc(NC(=O)CSc2nnc3n2CCCCC3)cc1S(=O)(=O)N1CCOCC1	/	/	10	-9	0	/
Cc1cc(NC(=O)C2CCCN(S(=O)(=O)c3c(C)noc3C)C2)no1 (stereo unspecified)	19	-4	1	9	0	-23
Nc1ccccc1O	32*	-16	-1	0	0	-7
COCc1ccc(C(=O)N2CCCC(N3CCN(c4cccc(Cl)c4)CC3)C2)s1 (stereo unspecified)	/	/	-16	9	2	/
COc1ccccc1NC(=O)CC1S/C(=N/N=C2\CCCc3ccccc32)NC1=O (stereo unspecified)	54*	6	-15	15	0	20
CCOc1ccc(S(=O)(=O)Nc2cccc(C(=O)N3CC(C)OC(C)C3)c2)cc1 (stereo unspecified)	4	-14	23	-33	0	-15
CC(C)C(OC(=O)Cn1nnc2ccccc21)C(=O)NC1CCCC1 (stereo unspecified)	10	-23	0	3	8	-19
Cc1ccc(S(=O)(=O)n2nc(C)c(Br)c2C)c(C)c1C	47	38	1	2	0	52*
CN1c2ccccc2C(C)(C)[C@]12C=Cc1cc(O)ccc1O2	5	48*	10	10	3	21
C=CCN(c1ccccc1)S(=O)(=O)c1cccc(C(=O)NCC(c2cccs2)N2CCOCC2)c1 (stereo unspecified)	39*	-34	1	-1	0	4
COc1ccc(CNC(=O)c2cnn3c(C(F)F)cc(C)nc23)cc1OC	10	-6	26*	-5	4	6
Cn1c(=O)c2c(nc(NNC(=O)C(F)(F)F)n2C)n(C)c1=O	7	0	-14	13	0	-7
CCOC(=O)N1CCN(c2ncnc3c2[nH]c2ccc(F)cc23)CC1	68	47*	19	-6	9	52*
O=C(COC(=O)CNC(=O)c1ccco1)NCCN1C(=O)CSC1=O	8	-10	31*	-6	0	-13
CN(CC(=O)Nc1cccc(F)c1)CC(=O)Nc1cccc(S(=O)(=O)N(C)c2ccccc2)c1	/	/	-8	8	11	/
O=C(NCCc1ccc(C(F)(F)F)cc1)c1ccc(Cl)nc1	5	-10	-7	10	9	-24
Cc1nc(-c2ccccc2)nc2n[nH]c(N)c12	17	-9	-11	-2	0	-12
CC(C)Nc1nc(NC(C)C)nc(N(C)N)n1	12	100*	-18	14	0	-22
CN(C(=O)c1cccc(NC(=O)C2CCN(C(=O)OC(C)(C)C)CC2)c1)C1CCCCC1	12	-10	-23	3	9	-31
ClC(Cl)(c1nnnn1-c1ccccc1)c1nnnn1-c1ccccc1	21	93*	2	30	4	63*
Cn1c(SCc2ccc([N+](=O)[O-])cc2)nnc1-c1ccncc1	25	-14	-10	-7	2	-7
COCCn1c(C)cc(C(=O)CN2CCCCC2)c1C	2	-22	-10	6	0	-13
CCN(CC(=O)Nc1c(F)cccc1F)C(=O)CNC(=O)c1ccco1	17	-7	-1	10	0	1
Cc1cc(Br)ccc1NC(=O)CN1C(=O)C2C3CC(c4ccccc4)C(C3)C2C1=O (stereo unspecified)	10	31*	2	3	2	40
SMILES	OX1R antag-1	CHO parental Ca	CHO-K1 Ca antag	M1 PAM parental	M1 ag parental	OX1R antag-2
CCCCCCCC1=NN(c2ccc(S(=O)(=O)O)cc2)C(=O)C1N=O (stereo unspecified)	/	/	-7	13	0	/
O=C(CNc1ccccc1)N/N=C/c1ccc([N+](=O)[O-])o1	51*	-6	13	-5	6	-6
CN(C)C1(CN=Cc2cc(Cl)cc([N+](=O)[O-])c2O)CCCCC1	43*	-8	-18	15	5	-12
O=C(N/N=C/c1ccc([N+](=O)[O-])s1)c1ccncc1	72*	-4	-2	16	0	-4
C=CCc1ccc(O)c(-c2cc(CC=C)ccc2O)c1	3	40*	7	-10	0	47*
Cc1ccc(/C=N/NC(=O)c2nnn(-c3nonc3N)c2CN(C)C)s1	37	13	11	-6	0	1
FC(F)Oc1cccc(NC(=S)N2CCN(c3ccccn3)CC2)c1	12	-17	-9	13	2	-22
C[C@@H]1CC[C@]2(O[C@@H](CCO)C[C@@H](O)[C@@H]2O)O1	18	4	1	-14	1	1
O=C1C(=O)N(CCN2CCOCC2)C(c2cccnc2)/C1=C(/O)c1ccccc1 (stereo unspecified)	7	17	/	/	/	-4
O=C(Nc1ccncc1)c1ccc2c(c1)S(=O)(=O)c1ccccc1C2=O	75*	0	-4	4	1	-10
C=CCn1c(SC)nnc1-c1ccc2ncccc2c1	15	-12	2	15	17*	-14
Cc1ccccc1OCCC(=O)OCC(=O)NCCNC(=O)COC(=O)CCOc1ccccc1C	10	-20	1	10	9	-24
CN1CCN(S(=O)(=O)c2ccc3c(c2)C(C)(C)C(=O)N3C)CC1	0	4	25*	-5	0	9
OCc1cccc(-c2csc(C(O)c3ccccc3)n2)c1 (stereo unspecified)	/	/	-11	17	2	/
CCOC(=O)N1CCC(NC(=O)C2CCN(Cc3nc(-c4ccc(CC)cc4)oc3C)CC2)CC1	/	/	2	12	0	/
O=C(O)c1cc(Cl)ccc1-c1ccc(/C=C/c2cc(C(F)(F)F)[nH]c(=O)n2)o1	5	4	15	-21	26*	5
O=C(CCCc1nc(-c2ccc(Cl)cc2)no1)NC1CCCC1	38	48*	4	-5	17*	11
CCC1(c2ccc(F)cc2)NC(=O)N(CC(=O)Nc2ccccc2Cl)C1=O (stereo unspecified)	-7	-6	-8	-7	15*	-10
COC(=O)c1cc2c(C)cc3ccc(C)cn3c-2c1C(=O)OC	65	-25	4	-1	0	-14
O=C(NC1CCN(C(=O)c2cccc([N+](=O)[O-])c2)CC1)c1ccccc1	3	-5	-13	6	0	-6
CCCCOc1ccc(S(=O)(=O)NNC(=O)c2cc3ccccc3o2)cc1	9	-27	2	-2	3	-31
